Measurements gathered from unrelated publications.
Compare with care: the assays were run in different laboratories. Values after ≈ are worked out from the molar mass of the structure shown.

N#Cc1ccc(CN2C(=O)/C(=N\NC(=O)c3cc4ccccc4[nH]3)c3ccccc32)cc1 — IC50 (HT-29; cell growth or viability): 8.11 µM
CCC1(c2ccc(N)cc2)CCC(=O)NC1=O (centres unmarked) — IC50 (A2780; cell growth or viability, CCK-8; 48 h): > 50 µM
CC(C)CCCCCCCCCCCCc1cc(O)cc(O)c1 — IC50 (Streptococcus pneumoniae; microbial growth): 77.3 µM
COc1c2c(cc3c1OCO3)[C@]13C=C[C@H](OC)C[C@@H]1[N@](C2)C[C@H]3OC(=O)c1ccco1 — IC50 (HT-29; cell growth or viability, WST-1): > 10 µM
CO[C@H]1/C=C/O[C@@]2(C)Oc3c(C)c(O)c4c(O)c(c(/C=N/N5CCN(C)CC5)c(O)c4c3C2=O)NC(=O)/C(C)=C\C=C\[C@H](C)[C@H](O)[C@@H](C)[C@@H](O)[C@@H](C)[C@H](OC(C)=O)[C@@H]1C — MIC (Mycobacterium tuberculosis variant bovis BCG; microbial growth; BCG; 7 days): 0.1 µg/mL (≈ 0.122 µM)
COC(=O)c1cc(-c2cccc(NC(=O)Nc3ccc(C)c(Cl)c3)c2)on1 — MIC (Klebsiella pneumoniae; microbial growth, broth dilution; BAA1705): > 64 µg/mL
CC(C)CCCCCCCCCCCCCCc1cc(O)cc(O)c1 — IC50 (Klebsiella pneumoniae; microbial growth; ATCC29665): > 200 µM
Cc1ccc(CN2C(=O)/C(=N\NC(=O)c3cc4ccccc4[nH]3)c3ccccc32)cc1 — IC50 (HT-29; cell growth or viability): 2.45 µM
Cc1c(NN=C(C#N)C2=NC(=O)CS2)c(=O)n(-c2ccccc2)n1C — inhibition zone (Klebsiella pneumoniae; microbial growth, well diffusion; 100000 µg/mL): 25 mm
COC(=O)c1cc(-c2cccc(NC(=O)Nc3ccc(C(F)(F)F)cc3)c2)on1 — MIC (Klebsiella pneumoniae; microbial growth, broth dilution; BAA1705): > 64 µg/mL
C1CCNCC1 — activity vs control (Cryptosporidium parvum; parasite growth, imaging; HCT-8; 1 mM, 24 h, intracellular): 104%
COC(=O)c1cc(-c2cccc(NC(=O)Nc3ccc(F)c(F)c3)c2)on1 — MIC (Klebsiella pneumoniae; microbial growth, broth dilution; BAA1705): > 64 µg/mL
CC(C)C(C)CCCCCCCCCCCc1cc(O)cc(O)c1 (centres unmarked) — IC50 (Streptococcus pneumoniae; microbial growth): 47.5 µM
Cc1cccc(-n2ncc(Cl)c(Cl)c2=O)c1 — IC50 (NCI-H1650; cell growth or viability, resazurin; 96 h): 1.24 µM
COC(=O)c1cc(-c2cccc(NC(=O)Nc3ccc(OC)cc3)c2)on1 — MIC (Klebsiella pneumoniae; microbial growth, broth dilution; BAA1705): > 64 µg/mL
O=C(N/N=C1\C(=O)N(Cc2ccccc2)c2ccc(Br)cc21)c1cc2ccccc2[nH]1 — inhibition (HT-29; cell growth or viability; 30 µM): 94.7%
COC(=O)c1cc(-c2cccc(NC(=S)NC3CCCCC3)c2)on1 — MIC (Klebsiella pneumoniae; microbial growth, broth dilution; BAA1705): > 64 µg/mL
O=C(N/N=C1\C(=O)N(Cc2ccc(Cl)cc2)c2ccccc21)c1cc2ccccc2[nH]1 — IC50 (HT-29; cell growth or viability): 2.64 µM
N#CCc1c[nH]c2ccccc12 — EC90 (Cryptosporidium parvum; parasite growth; HCT-8; 24 h, intracellular): 1230 µM
COC(=O)c1cc(-c2cccc(NC(=O)Nc3ccc(Cl)c(C(F)(F)F)c3)c2)on1 — MIC (Klebsiella pneumoniae; microbial growth, broth dilution; BAA1705): > 64 µg/mL
O=C(N/N=C1\C(=O)N(Cc2ccccc2)c2ccc(Cl)cc21)c1cc2ccccc2[nH]1 — IC50 (Swiss-3T3; cell growth or viability; 72 h): 3.49 µM
C[C@H]1COc2c(N3CCN(C)CC3)c(F)cc3c(=O)c(C(=O)O)cn1c23 — MIC (Klebsiella pneumoniae; microbial growth, broth dilution; BAA1705): 64 µg/mL (≈ 177 µM)
O=C(N/N=C1\C(=O)N(Cc2ccccc2)c2ccccc21)c1cc2ccccc2[nH]1 — inhibition (HT-29; cell growth or viability; 30 µM): 92.7%
